Tested on: OVA-sensitised Brown Norway rat
Assay: OVA-sensitised and challenged Brown Norway rat allergy model
Assay type: in vivo
Settings: 1 mg/kg intratracheal, 24 h before and 24 h after OVA challenge
Summary of the method: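 In OVA-sensitised Brown Norway rats, the test compound was given intratracheally 24 h before and 24 h after OVA challenge (5 sensitised-only, 9 dosed per point; or groups of eight). Alternatively, from 14 days post-sensitisation, rats received 1 mg/kg weekly for eight doses (10 per point), then aerosolised OVA 26 days later. BAL eosinophils and IL-13 were measured 48 h post-challenge. Results were given as mean±SEM; Mann-Whitney U test versus vehicle-dosed OVA controls.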

## CCCC1O[C@@H]2C[C@H]3[C@@H]4CCC5=CC(=O)C=C[C@]5(C)[C@H]4[C@@H](O)C[C@]3(C)[C@]2(C(=O)CO)O1 (stereo partly shown) [budesonide]
  efficacy of acute dosing (BAL eosinophils, IL-13): demonstrated efficacy

Reference: publication PMC4769423 (BMJ Open Respiratory Research, 2016)
